Assay results from ChEMBL document CHEMBL4257484, “Membrane-active antimicrobial poly(amino-modified alkyl) β-cyclodextrins synthesized via click reactions” (Medchemcomm, 2018).
Converted amounts (≈) assume the structure as drawn.

What was measured:
[1] = Lipophilicity, log P of the compound; assay type: physicochemical; settings: octanol/water
Staphylococcus aureus [2] = test: Antibacterial activity against methicillin-sensitive Staphylococcus aureus FDA 209P after 20 hrs by liquid microdilution method; assay type: functional
Method in brief: (§1)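 Two-fold serial dilutions of compound in Mueller–Hinton broth, inoculated with 1 × 10^4 cells and cultured at 37 °C for 20 h in microtiter wells.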

Bacillus subtilis = test: Antibacterial activity against drug-sensitive Bacillus subtilis 168 after 20 hrs by liquid microdilution method; assay type: functional; settings: subsp. subtilis str. 168, 20 h; method in brief: as §1
Escherichia coli = test: Antibacterial activity against drug-sensitive Escherichia coli K-12 W3110 after 20 hrs by liquid microdilution method; assay type: functional; settings: K-12 substr. W3110, 20 h; method in brief: as §1
Salmonella typhimurium = test: Antibacterial activity against drug-sensitive Salmonella typhimurium LT2 after 20 hrs by liquid microdilution method; assay type: functional, Salmonella enterica subsp. enterica serovar Typhimurium; settings: Salmonella enterica, LT2, 20 h; method in brief: as §1
Pseudomonas aeruginosa = test: Antibacterial activity against drug-sensitive Pseudomonas aeruginosa PAO1 after 20 hrs by liquid microdilution method; assay type: functional; settings: PAO1, 20 h; method in brief: as §1
[3] = Hemolytic activity in rabbit RBC at 50 uM after 20 mins relative to control; assay type: ADME, cell-based, Oryctolagus cuniculus, Erythrocyte; settings: rabbit red blood cells (erythrocytes), read-out: Activity
Method in brief: (§2)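 Rabbit erythrocytes suspended in 150 mM NaCl/10 mM Hepes-NaOH, pH 7.4, at 0.5% hematocrit (final) and incubated with compound at 37 °C. The table footnote gives 20 min; the methods section gives 30 min. Hemolysis was read as absorbance at 540 nm, with 50 µM lysolecithin defining 100% hemolysis.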

[4] = Hemolytic activity in rabbit RBC at 20 uM after 20 mins relative to control; assay type: ADME, cell-based, Oryctolagus cuniculus, Erythrocyte; settings: rabbit red blood cells (erythrocytes), read-out: Activity; method in brief: as §2
[5] = Hemolytic activity in rabbit RBC at 10 uM after 20 mins relative to control; assay type: ADME, cell-based, Oryctolagus cuniculus, Erythrocyte; settings: rabbit red blood cells (erythrocytes), read-out: Activity; method in brief: as §2
[6] = Hemolytic activity in rabbit RBC at 5 uM after 20 mins relative to control; assay type: ADME, cell-based, Oryctolagus cuniculus, Erythrocyte; settings: rabbit red blood cells (erythrocytes), read-out: Activity; method in brief: as §2
[7] = Hemolytic activity in rabbit RBC at 2 uM after 20 mins relative to control; assay type: ADME, cell-based, Oryctolagus cuniculus, Erythrocyte; settings: rabbit red blood cells (erythrocytes), read-out: Activity; method in brief: as §2
[8] = Hemolytic activity in rabbit RBC at 1 uM after 20 mins relative to control; assay type: ADME, cell-based, Oryctolagus cuniculus, Erythrocyte; settings: rabbit red blood cells (erythrocytes), read-out: Activity; method in brief: as §2
Staphylococcus aureus [9] = test: Antibacterial activity against methicillin-resistant Staphylococcus aureus MS29202 after 18 to 20 hrs by agar dilution method; assay type: functional
Method in brief: (§3)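 Agar dilution per CLSI. Overnight broth cultures were diluted 100-fold, and one loopful (about 10^5 to 10^4 CFU) was spotted onto agar plates containing the CD. Growth was scored after 18–20 h at 37 °C. MIC values are in µM.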

Streptococcus agalactiae = test: Antibacterial activity against drug-resistant Streptococcus agalactiae B1 after 18 to 20 hrs by agar dilution method; assay type: functional; method in brief: as §3
Enterococcus faecium = test: Antibacterial activity against drug-resistant Enterococcus faecium MS29120 after 18 to 20 hrs by agar dilution method; assay type: functional; method in brief: as §3
Enterococcus faecalis [10] = test: Antibacterial activity against drug-resistant Enterococcus faecalis MS29030 after 18 to 20 hrs by agar dilution method; assay type: functional; method in brief: as §3
Enterococcus faecalis [11] = test: Antibacterial activity against vancomycin-resistant Enterococcus faecalis MS29016 after 18 to 20 hrs by agar dilution method; assay type: functional; method in brief: as §3

| SMILES | logP [1] | MIC (Staphylococcus aureus [2]) [µM] | MIC (Bacillus subtilis) [µM] | MIC (Escherichia coli) [µM] | MIC (Salmonella typhimurium) [µM] | MIC (Pseudomonas aeruginosa) [µM] | hemolysis at 20 min, 50 µM [3] [%] | hemolysis at 20 min, 20 µM [4] [%] | hemolysis at 20 min, 10 µM [5] [%] | hemolysis at 20 min, 5 µM [6] [%] | hemolysis at 20 min, 2 µM [7] [%] | hemolysis at 20 min, 1 µM [8] [%] | MIC (Staphylococcus aureus [9]) [µM] | MIC (Streptococcus agalactiae) [µM] | MIC (Enterococcus faecium) [µM] | MIC (Enterococcus faecalis [10]) [µM] | MIC (Enterococcus faecalis [11]) [µM] |
| --- | --- | --- | --- | --- | --- | --- | --- | --- | --- | --- | --- | --- | --- | --- | --- | --- | --- |
| O[C@@H]1[C@@H](O)[C@H]2O[C@H]3[C@H](O)[C@@H](O)[C@@H](O[C@H]4[C@H](O)[C@@H](O)[C@@H](O[C@H]5[C@H](O)[C@@H](O)[C@@H](O[C@H]6[C@H](O)[C@@H](O)[C@@H](O[C@H]7[C@H](O)[C@@H](O)[C@@H](O[C@H]8[C@H](O)[C@@H](O)[C@@H](O[C@@H]1[C@@H](Cn1cc(CNCc9ccccc9)nn1)O2)O[C@@H]8Cn1cc(CNCc2ccccc2)nn1)O[C@@H]7Cn1cc(CNCc2ccccc2)nn1)O[C@@H]6Cn1cc(CNCc2ccccc2)nn1)O[C@@H]5Cn1cc(CNCc2ccccc2)nn1)O[C@@H]4Cn1cc(CNCc2ccccc2)nn1)O[C@@H]3Cn1cc(CNCc2ccccc2)nn1 | -0.26 | 5 (≈ 11.6 µg/mL) | 5 (≈ 11.6 µg/mL) | 21 (≈ 48.9 µg/mL) | 21 (≈ 48.9 µg/mL) | 21 (≈ 48.9 µg/mL) | 11 | 3 | 2 | 4 | 4 | 2 | 41 (≈ 95.4 µg/mL) | 21 (≈ 48.9 µg/mL) | 41 (≈ 95.4 µg/mL) | > 41 | 41 (≈ 95.4 µg/mL) |
| CC(C)CCCNCc1cn(C[C@H]2O[C@@H]3O[C@H]4[C@H](O)[C@@H](O)[C@@H](O[C@H]5[C@H](O)[C@@H](O)[C@@H](O[C@H]6[C@H](O)[C@@H](O)[C@@H](O[C@H]7[C@H](O)[C@@H](O)[C@@H](O[C@H]8[C@H](O)[C@@H](O)[C@@H](O[C@H]9[C@H](O)[C@@H](O)[C@@H](O[C@H]2[C@H](O)[C@H]3O)O[C@@H]9Cn2cc(CNCCCC(C)C)nn2)O[C@@H]8Cn2cc(CNCCCC(C)C)nn2)O[C@@H]7Cn2cc(CNCCCC(C)C)nn2)O[C@@H]6Cn2cc(CNCCCC(C)C)nn2)O[C@@H]5Cn2cc(CNCCCC(C)C)nn2)O[C@@H]4Cn2cc(CNCCCC(C)C)nn2)nn1 | -0.15 | 3 to 10 (≈ 6.85 to 22.8 µg/mL) | 3 (≈ 6.85 µg/mL) | 10 (≈ 22.8 µg/mL) | 10 (≈ 22.8 µg/mL) | 5 (≈ 11.4 µg/mL) | 56 | 23 | 15 | 7 | 5 | 5 | 21 (≈ 48 µg/mL) | 5 (≈ 11.4 µg/mL) | 10 (≈ 22.8 µg/mL) | > 42 | 42 (≈ 96 µg/mL) |
| O[C@@H]1[C@@H](O)[C@H]2O[C@H]3[C@H](O)[C@@H](O)[C@@H](O[C@H]4[C@H](O)[C@@H](O)[C@@H](O[C@H]5[C@H](O)[C@@H](O)[C@@H](O[C@H]6[C@H](O)[C@@H](O)[C@@H](O[C@H]7[C@H](O)[C@@H](O)[C@@H](O[C@H]8[C@H](O)[C@@H](O)[C@@H](O[C@@H]1[C@@H](Cn1cc(CNCC9CCCC9)nn1)O2)O[C@@H]8Cn1cc(CNCC2CCCC2)nn1)O[C@@H]7Cn1cc(CNCC2CCCC2)nn1)O[C@@H]6Cn1cc(CNCC2CCCC2)nn1)O[C@@H]5Cn1cc(CNCC2CCCC2)nn1)O[C@@H]4Cn1cc(CNCC2CCCC2)nn1)O[C@@H]3Cn1cc(CNCC2CCCC2)nn1 | -0.58 | 1 to 5 (≈ 2.27 to 11.4 µg/mL) | 21 (≈ 47.7 µg/mL) | 21 (≈ 47.7 µg/mL) | > 42 | > 42 | 8 | 2 | 1 | 1 | 1 | 2 | 21 (≈ 47.7 µg/mL) | 10 (≈ 22.7 µg/mL) | 21 (≈ 47.7 µg/mL) | > 42 | > 42 |
| O[C@@H]1[C@@H](O)[C@H]2O[C@H]3[C@H](O)[C@@H](O)[C@@H](O[C@H]4[C@H](O)[C@@H](O)[C@@H](O[C@H]5[C@H](O)[C@@H](O)[C@@H](O[C@H]6[C@H](O)[C@@H](O)[C@@H](O[C@H]7[C@H](O)[C@@H](O)[C@@H](O[C@H]8[C@H](O)[C@@H](O)[C@@H](O[C@@H]1[C@@H](Cn1cc(CNCC9CCCCC9)nn1)O2)O[C@@H]8Cn1cc(CNCC2CCCCC2)nn1)O[C@@H]7Cn1cc(CNCC2CCCCC2)nn1)O[C@@H]6Cn1cc(CNCC2CCCCC2)nn1)O[C@@H]5Cn1cc(CNCC2CCCCC2)nn1)O[C@@H]4Cn1cc(CNCC2CCCCC2)nn1)O[C@@H]3Cn1cc(CNCC2CCCCC2)nn1 | -0.16 | 3 to 10 (≈ 7.11 to 23.7 µg/mL) | 3 (≈ 7.11 µg/mL) | 5 (≈ 11.8 µg/mL) | 10 (≈ 23.7 µg/mL) | 20 (≈ 47.4 µg/mL) | 107 | 78 | 38 | 13 | 0 | 0 | 40 (≈ 94.8 µg/mL) | 40 (≈ 94.8 µg/mL) | 20 (≈ 47.4 µg/mL) | > 40 | 40 (≈ 94.8 µg/mL) |
| CCC(CC)CNCc1cn(C[C@H]2O[C@@H]3O[C@H]4[C@H](O)[C@@H](O)[C@@H](O[C@H]5[C@H](O)[C@@H](O)[C@@H](O[C@H]6[C@H](O)[C@@H](O)[C@@H](O[C@H]7[C@H](O)[C@@H](O)[C@@H](O[C@H]8[C@H](O)[C@@H](O)[C@@H](O[C@H]9[C@H](O)[C@@H](O)[C@@H](O[C@H]2[C@H](O)[C@H]3O)O[C@@H]9Cn2cc(CNCC(CC)CC)nn2)O[C@@H]8Cn2cc(CNCC(CC)CC)nn2)O[C@@H]7Cn2cc(CNCC(CC)CC)nn2)O[C@@H]6Cn2cc(CNCC(CC)CC)nn2)O[C@@H]5Cn2cc(CNCC(CC)CC)nn2)O[C@@H]4Cn2cc(CNCC(CC)CC)nn2)nn1 | -0.08 | 3 to 5 (≈ 6.85 to 11.4 µg/mL) | 3 (≈ 6.85 µg/mL) | 10 (≈ 22.8 µg/mL) | 42 (≈ 96 µg/mL) | 42 (≈ 96 µg/mL) | 12 | 8 | 8 | 3 | 1 | 5 | 21 (≈ 48 µg/mL) | 3 (≈ 6.85 µg/mL) | 10 (≈ 22.8 µg/mL) | > 42 | 21 (≈ 48 µg/mL) |
| CCCC(C)CCNCc1cn(C[C@H]2O[C@@H]3O[C@H]4[C@H](O)[C@@H](O)[C@@H](O[C@H]5[C@H](O)[C@@H](O)[C@@H](O[C@H]6[C@H](O)[C@@H](O)[C@@H](O[C@H]7[C@H](O)[C@@H](O)[C@@H](O[C@H]8[C@H](O)[C@@H](O)[C@@H](O[C@H]9[C@H](O)[C@@H](O)[C@@H](O[C@H]2[C@H](O)[C@H]3O)O[C@@H]9Cn2cc(CNCCC(C)CCC)nn2)O[C@@H]8Cn2cc(CNCCC(C)CCC)nn2)O[C@@H]7Cn2cc(CNCCC(C)CCC)nn2)O[C@@H]6Cn2cc(CNCCC(C)CCC)nn2)O[C@@H]5Cn2cc(CNCCC(C)CCC)nn2)O[C@@H]4Cn2cc(CNCCC(C)CCC)nn2)nn1 (some centres not stated) | 0.27 | 3 to 20 (≈ 7.15 to 47.7 µg/mL) | 10 (≈ 23.8 µg/mL) | 5 (≈ 11.9 µg/mL) | 10 (≈ 23.8 µg/mL) | 10 (≈ 23.8 µg/mL) | 119 | 108 | 99 | 73 | 30 | 10 | 40 (≈ 95.3 µg/mL) | 20 (≈ 47.7 µg/mL) | 20 (≈ 47.7 µg/mL) | > 40 | 40 (≈ 95.3 µg/mL) |
